# ChEMBL document CHEMBL3232890, “Novel structural hybrids of pyrazolobenzothiazines with benzimidazoles as cholinesterase inhibitors” (Eur J Med Chem, 2014)
# Where a name gives a salt, the structure may show the parent alone.
# Tests used:
# Cholinesterase = Cholinesterase (Equus caballus, UniProt P81908); assay: Inhibition of BuChE in equine serum using butyrylthiocholine chloride as substrate preincubated with enzyme for 10 mins prior to substrate challenge for 15 mins by Ellman's method
# [1] = Inhibition of electric eel AChE type VI-S using acetylthiocholine iodide as substrate preincubated with enzyme for 10 mins prior to substrate challenge for 15 mins by Ellman's method; set-up: species or system Electrophorus electricus
# Procedure, shortened: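 Enzyme was EeAChE at 0.5 U/mg or equine BuChE at 3.4 U/mg, diluted in Tris-HCl with 0.1% BSA. Eight to ten serial dilutions were preincubated for 10 min at 25 °C, then incubated for 15 min at 25 °C, and read at 405 nm in triplicate. IC50 came from linear regression.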
# [2] = biological target: Cholinesterase (Equus caballus) (UniProt P81908); assay: Inhibition of BuChE in equine serum using butyrylthiocholine chloride as substrate at 500 uM preincubated with enzyme for 10 mins prior to substrate challenge for 15 mins by Ellman's method
# Procedure, shortened: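 The compound was added from DMSO (1% final) at 0.5 mM final. Enzyme and compound were preincubated for 10 min at 25 °C, then incubated for 15 min at 25 °C, and absorbance was read at 405 nm. Blanks lacked enzyme or substrate.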
# Cholinesterase, sequence (P81908 whole entry): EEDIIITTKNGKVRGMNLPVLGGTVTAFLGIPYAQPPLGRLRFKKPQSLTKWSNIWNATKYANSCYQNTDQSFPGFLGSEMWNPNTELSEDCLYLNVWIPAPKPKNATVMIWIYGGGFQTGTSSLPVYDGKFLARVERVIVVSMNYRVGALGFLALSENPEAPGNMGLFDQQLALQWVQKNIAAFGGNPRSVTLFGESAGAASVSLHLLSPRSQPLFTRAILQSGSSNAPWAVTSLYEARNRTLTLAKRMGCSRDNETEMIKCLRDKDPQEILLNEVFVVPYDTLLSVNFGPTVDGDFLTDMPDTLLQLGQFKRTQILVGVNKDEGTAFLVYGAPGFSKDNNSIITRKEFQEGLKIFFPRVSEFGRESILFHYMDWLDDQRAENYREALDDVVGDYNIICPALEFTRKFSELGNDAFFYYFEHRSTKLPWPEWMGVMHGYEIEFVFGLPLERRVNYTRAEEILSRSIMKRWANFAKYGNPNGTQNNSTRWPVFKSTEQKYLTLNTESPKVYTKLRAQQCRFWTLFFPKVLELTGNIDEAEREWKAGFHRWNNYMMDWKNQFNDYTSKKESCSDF
# Cholinesterase (Equus caballus), sequence (P81908 whole entry): as above
Structure (SMILES),IC50 (Cholinesterase) [nM],IC50 [1] [nM],inhibition [2] [%]
CN1c2c(nn(-c3ccc(-c4nc5cc(C(=O)O)ccc5[nH]4)cc3)c2-c2ccccc2)-c2ccccc2S1(=O)=O,4620,6110,–
COc1cc2c(cc1OC)C(=O)C(CC1CCN(Cc3ccccc3)CC1)C2 (configuration not stated) [DONEPEZIL HYDROCHLORIDE],–,32,–
Cc1ccc2[nH]c(-c3ccc(-n4nc5c(c4C)N(C)S(=O)(=O)c4ccccc4-5)cc3)nc2c1,41,7530,–
Cc1c2c(nn1-c1ccc(-c3nc4cc([N+](=O)[O-])ccc4[nH]3)cc1)-c1ccccc1S(=O)(=O)N2C,–,492,38.5
CN1c2c(nn(-c3ccc(-c4nc5ccccc5[nH]4)cc3)c2-c2ccccc2)-c2ccccc2S1(=O)=O,43,11,–
Cc1c2c(nn1-c1ccc(-c3nc4ccccc4o3)cc1)-c1ccccc1S(=O)(=O)N2C,17,6920,–
Cc1c2c(nn1-c1ccc(-c3nc4cncnc4[nH]3)cc1)-c1ccccc1S(=O)(=O)N2C,–,1950,35.5
CN1c2c(nn(-c3ccc(-c4nc5ccccc5o4)cc3)c2-c2ccccc2)-c2ccccc2S1(=O)=O,–,54,36.5
CN1c2c(nn(-c3ccc(-c4nc5cncnc5[nH]4)cc3)c2-c2ccccc2)-c2ccccc2S1(=O)=O,1330,5220,–
Cc1c2c(nn1-c1ccc(-c3nc4ccccc4[nH]3)cc1)-c1ccccc1S(=O)(=O)N2C,43,2910,–
Cc1ccc2[nH]c(-c3ccc(-n4nc5c(c4-c4ccccc4)N(C)S(=O)(=O)c4ccccc4-5)cc3)nc2c1,–,122,31.8
Cc1cc2nc(-c3ccc(-n4nc5c(c4C)N(C)S(=O)(=O)c4ccccc4-5)cc3)[nH]c2cc1C,273,41,–
Cc1c2c(nn1-c1ccc(-c3nc4cc(Cl)ccc4[nH]3)cc1)-c1ccccc1S(=O)(=O)N2C,–,1020,38.7
Cc1c2c(nn1-c1ccc(-c3nc4cc(C(=O)O)ccc4[nH]3)cc1)-c1ccccc1S(=O)(=O)N2C,26,1130,–
CCOC(=O)c1ccc2[nH]c(-c3ccc(-n4nc5c(c4-c4ccccc4)N(C)S(=O)(=O)c4ccccc4-5)cc3)nc2c1,180,13,–
COc1ccc2[nH]c(-c3ccc(-n4nc5c(c4C)N(C)S(=O)(=O)c4ccccc4-5)cc3)nc2c1,6920,1140,–
CN1c2c(nn(-c3ccc(-c4nc5cc(Cl)ccc5[nH]4)cc3)c2-c2ccccc2)-c2ccccc2S1(=O)=O,9940,3020,–
CN1c2c(nn(-c3ccc(-c4nc5cc(Br)ccc5[nH]4)cc3)c2-c2ccccc2)-c2ccccc2S1(=O)=O,3230,6900,–
Cc1c2c(nn1-c1ccc(-c3nc4cc(Br)ccc4[nH]3)cc1)-c1ccccc1S(=O)(=O)N2C,49,541,–
CN(C)C(=O)Oc1cccc([N+](C)(C)C)c1 [NEOSTIGMINE],49600,22200,–
Cc1cc2nc(-c3ccc(-n4nc5c(c4-c4ccccc4)N(C)S(=O)(=O)c4ccccc4-5)cc3)[nH]c2cc1C,–,3820,34.1
CCOC(=O)c1ccc2[nH]c(-c3ccc(-n4nc5c(c4C)N(C)S(=O)(=O)c4ccccc4-5)cc3)nc2c1,–,993,29.5
COc1ccc2[nH]c(-c3ccc(-n4nc5c(c4-c4ccccc4)N(C)S(=O)(=O)c4ccccc4-5)cc3)nc2c1,–,7130,37.3
CN1c2c(nn(-c3ccc(-c4nc5cc([N+](=O)[O-])ccc5[nH]4)cc3)c2-c2ccccc2)-c2ccccc2S1(=O)=O,–,7940,30.7
